{"data": "Experimental data collected from several papers", "target": "Dual specificity mitogen-activated protein kinase kinase 2 (MAP2K2, Homo sapiens, UniProt P36507)"}
{"Compound": "O=C(c1ccc(Nc2ncc(Cl)c(-c3cc4ccccc4s3)n2)cc1)N1CCC(N2CCCC2)CC1", "test": "binding, competition with immobilised ligand", "conditions": "1 µM", "remaining binding [%]": 27}
{"Compound": "CCOC(=O)c1cc2cc(-c3cc(C(=O)NCc4ccc(C(=O)O)cc4)nn3C)ccc2[nH]1", "test": "cell-free assay, competition with immobilised ligand", "conditions": "0.1 µM", "remaining binding [%]": 83}
{"Compound": "O=C(NCCCN1CCOCC1)c1ccc(Nc2ncc(Cl)c(-c3ccc(Cl)s3)n2)cc1", "test": "binding, competition with immobilised ligand", "conditions": "1 µM", "remaining binding [%]": 59}
{"Compound": "Cc1noc([C@H]2C[C@@H](c3ccc(C(F)(F)F)cc3)CN(C(=O)N3CCS(=O)(=O)C3)C2)n1", "test": "cell-free assay, competition with immobilised ligand", "conditions": "1 µM", "remaining binding [%]": 90}
{"Compound": "CN(C)c1ncc(F)c(-c2cnn3ncccc23)n1", "test": "binding", "conditions": "1 µM", "remaining binding [%]": 74}
{"Compound": "CCN1CCN(Cc2ccc(C(=O)Nc3ccc(C)c(Oc4ccc5c(c4)CC(=O)N5)c3)cc2C(F)(F)F)CC1", "test": "binding, competition with immobilised ligand", "conditions": "1 µM", "remaining binding [%]": 100}
{"Compound": "N[C@H]1CCN(c2nccc(-c3cnn4ncccc34)n2)C1", "test": "binding", "conditions": "1 µM", "remaining binding [%]": 100}
{"Compound": "CC(=O)N1CCC(c2ccc(C(=O)NC(=N)N)cc2C(F)(F)F)CC1", "test": "cell-free assay, competition with immobilised ligand", "conditions": "1 µM", "remaining binding [%]": 96}
{"Compound": "O=C(Nc1c[nH]nc1C(=O)NC1CCNCC1)c1cc(F)cc(F)c1", "test": "binding, competition with immobilised ligand", "conditions": "1 µM", "remaining binding [%]": 90}
{"Compound": "CN(C)c1nccc(-c2cnc3ncccn23)n1", "test": "binding", "conditions": "1 µM", "remaining binding [%]": 65}
{"Compound": "N#Cc1ccccc1CSc1nnc2c(n1)[nH]c1ccccc12", "test": "binding, competition with immobilised ligand", "conditions": "10 µM", "remaining binding [%]": 87}
{"Compound": "CN(CCCC(F)(F)F)c1nccc(-c2cnn3ncccc23)n1", "test": "binding", "conditions": "1 µM", "remaining binding [%]": 100}
{"Compound": "O=C(Nc1cccnn1)N1CC(C/C=C/c2cncc(Oc3ccc(C(F)(F)F)cn3)n2)C1", "test": "cell-free assay, competition with immobilised ligand", "conditions": "1 µM", "remaining binding [%]": 95}
{"Compound": "Nc1ncc2c(n1)-c1c([nH]c3ccc(C#CC4CC4)cc13)CCCC2", "test": "binding, competition with immobilised ligand", "conditions": "1 µM", "remaining binding [%]": 96}
{"Compound": "COc1ccnn2ncc(-c3ccnc(N(C)C)n3)c12", "test": "binding", "conditions": "1 µM", "remaining binding [%]": 100}
{"Compound": "CNC(=O)[C@@H]1CC[C@@H](n2c(-c3ccc4cnccc4c3)nc3ccc(C(=O)NCc4cccc(C(N)=O)c4)cc32)C1", "test": "binding, competition with immobilised ligand", "conditions": "1 µM", "remaining binding [%]": 79}
{"Compound": "Cc1nccc(COC(=O)N2C[C@@H]3[C@@H](CNC(=O)c4ccc5[nH]nnc5c4)[C@@H]3C2)n1", "test": "cell-free assay, competition with immobilised ligand", "conditions": "1 µM", "remaining binding [%]": 84}
{"Compound": "C[C@@H]1CN(c2ccc3ncc(-c4ccc5[nH]nc(C6CC6)c5c4)n3n2)C[C@H](C)O1", "test": "binding, competition with immobilised ligand", "conditions": "50 nM", "remaining binding [%]": 72}
{"Compound": "COc1ncc2cc3ccccc3nc2c1C#N", "test": "cell-free assay, competition with immobilised ligand", "conditions": "5 µM", "remaining binding [%]": 92}
{"Compound": "c1cnn2ncc(-c3ccnc(N4CCC45COC5)n3)c2c1", "test": "binding", "conditions": "1 µM", "remaining binding [%]": 81}
{"Compound": "CO[C@@H](C)c1c(Nc2ccc([C@@H](N(C)C(=O)C3CCS(=O)(=O)CC3)C(F)(F)F)cc2)cnc2cc(Cl)nn12", "test": "cell-free assay, competition with immobilised ligand", "conditions": "1 µM", "remaining binding [%]": 97}
{"Compound": "C[C@@H](c1ccc(-n2cnc3c(N)ncnc32)cc1)N1CCc2nn(C)c(Cc3ccccc3)c2C1=O", "test": "binding, competition with immobilised ligand", "conditions": "0.1 µM", "remaining binding [%]": 92}
{"Compound": "CN(C)CC#Cc1ccc(OCCCc2sc(N3CCc4cccc(C(=O)Nc5nc6ccccc6s5)c4C3)nc2C(=O)O)c(F)c1", "test": "cell-free assay, competition with immobilised ligand", "conditions": "1 µM", "remaining binding [%]": 100}
{"Compound": "Cc1cnc(Nc2ccc(C(=O)N3CCC(N4CCCC4)CC3)cc2)nc1-c1cc2ccccc2s1", "test": "binding, competition with immobilised ligand", "conditions": "1 µM", "remaining binding [%]": 26}
